From ChEMBL document CHEMBL1909507, “Substituted phenyl 4-(2-oxoimidazolidin-1-yl)benzenesulfonamides as antimitotics. Antiproliferative, antiangiogenic and antitumoral activity, and quantitative structure-activity relationships” (Eur J Med Chem, 2011)
Activity calls are given as the source filed them. The calls are words filed in the database; no cut-off is given here.

Tests used:
[1] = Antiproliferative activity against mouse B16F0 after 48 hrs by SRB assay
[2] = Antiproliferative activity against mouse P388D1 after 48 hrs by SRB assay; conditions: P388D1, 48 h
[3] = Antiproliferative activity against human multidrug-resistant CEM/VLB cells after 48 hrs by SRB assay; assay type: functional
[4] = system: K562; assay: Antiproliferative activity against human K562 after 48 hrs by SRB assay; assay type: functional, cell-based; conditions: K562, 48 h
[5] = system: CCRF-CEM; assay: Antiproliferative activity against human CEM after 48 hrs by SRB assay; assay type: functional, cell-based
[6] = system: M21; assay: Cell cycle arrest in human M21 cells assessed as accumulation at G0/G1 phase at 5 times IC50 after 24 hrs using propidium iodide staining by flow cytometric analysis (reference value: 61%); assay type: functional
Procedure, shortened: (§1)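 Cells were trypsinized, fixed in ice-cold ethanol, treated with RNase, and stained with propidium iodide (1 mg/mL stock) for 1 h on ice. Cell-cycle distribution was measured by flow cytometry.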

[7] = system: DU-145; assay: Antiproliferative activity against human DU145 after 48 hrs by SRB assay; assay type: functional, cell-based; conditions: DU-145, 48 h
[8] = system: CHO-VV 3-2; assay: Antiproliferative activity against colchicine and vinblastine-resistant CHO-VV 3-2 cells after 48 hrs by SRB assay; assay type: functional, cell-based; conditions: Cricetulus griseus, CHO-VV 3-2, 48 h
Procedure, shortened: (§2)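 Adherent cells were seeded per line (e.g. HT-29 5000, M21 3500, MCF7 7500, CHO and CHO-VV 3-2 and CHO-TAX 5-6 1000 cells/well) and grown 24 h at 37 °C, 5% CO₂. DMSO-solubilized drug was diluted in medium and added at 1000–0.98 nM for 48 h. Cells were fixed with cold 10% TCA and stained with 0.1% sulforhodamine B, with absorbance read at 530–565 nm.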

[9] = Toxicity against fertilized chicken embryo assessed as mortality at 3 ug, iv by CAM assay; assay type: organism-based, Gallus gallus; conditions: in vivo, read-out: Activity
Procedure, shortened: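 HT-1080 fibrosarcoma cells (3.5 × 10⁵ cells/egg) grafted onto the chorioallantoic membrane of fertilized chicken eggs (10 days preincubation). On day 11, drug in DMSO diluted into excipient (ethanol:cremophor:PBS 6.25:6.25:87.5) given iv at 3 µg per egg. Chick mortality recorded over 7-day tumor growth period. Untreated eggs as negative controls and for normalization. Cumulative results from two independent experiments, 10–12 eggs each.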

[10] = system: MDA-MB-231; assay: Antiproliferative activity against human MDA-MB-231 after 48 hrs by SRB assay; assay type: functional, cell-based; conditions: MDA-MB-231, 48 h
[11] = system: HT-1080; assay: Antiproliferative activity against human HT1080 after 48 hrs by SRB assay; assay type: functional, cell-based; conditions: HT-1080, 48 h
Procedure, shortened: as §2

[12] = system: L1210; assay: Antiproliferative activity against mouse L1210 after 48 hrs by SRB assay; assay type: functional, cell-based; conditions: L1210, 48 h
[13] = system: SK-OV-3; assay: Antiproliferative activity against human SKOV3 after 48 hrs by SRB assay; assay type: functional, cell-based; conditions: SK-OV-3, 48 h
Procedure, shortened: as §2

[14] = system: HT-29; assay: Antiproliferative activity against human HT-29 cells after 48 hrs by SRB assay; assay type: functional, cell-based; conditions: HT-29, 48 h
Procedure, shortened: as §2

[15] = system: M21; assay: Cell cycle arrest in human M21 cells assessed as accumulation at S phase at 5 times IC50 after 24 hrs using propidium iodide staining by flow cytometric analysis (reference value: 30%); assay type: functional
Procedure, shortened: as §1

[16] = system: M21; assay: Disruption of cytoskeleton microtubule structure of human M21 cells at 5 times IC50 after 16 hrs by indirect immunofluorescence assay; assay type: functional, cell-based
Procedure, shortened: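 Cells were fixed in 3.7% formaldehyde, permeabilized with saponin, and stained with anti-β-tubulin TUB 2.1, Alexa-488 anti-mouse secondary and DAPI. Fluorescence microscopy was used for imaging.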

[17] = system: CHO-VV 3-2; assay: Ratio of IC50 for colchicine and vinblastine-resistant CHO-VV 3-2 cells to IC50 for CHO cells; assay type: functional, Cricetulus griseus
Procedure, shortened: (§3)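 Each ratio is the IC50 in the resistant line divided by the IC50 in its parental line (CHO for CHO-TAX 5-6 and CHO-VV 3-2; CEM for CEM-VLB).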

[18] = system: MDA-MB-231; assay: Displacement of N,N'-ethylenebis(iodoacetamide) from beta-tubulin colchicine-binding site in human MDA-MB-231 cells at 1000 times IC50 preincubated for 2 hrs before N,N'-ethylenebis(iodoacetamide) addition measured after 1.5 hrs by chemiluminescence assay; assay type: cell-based
Procedure, shortened: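 EBI (100, final) was added for 1.5 h at 37 °C with drug present; control was 0.5% DMSO. Sonicated lysates (20 µg protein) were run on 10% SDS-PAGE and blotted with anti-β-tubulin TUB 2.1. The β-tubulin–EBI adduct was scored by ECL.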

[19] = system: CHO-TAX 5-6; assay: Antiproliferative activity against paclitaxel-resistant CHO-TAX 5-6 cells after 48 hrs by SRB assay; assay type: functional, cell-based; conditions: Cricetulus griseus, CHO-TAX 5-6, 48 h
Procedure, shortened: as §2

[20] = system: CHO-TAX 5-6; assay: Ratio of IC50 for paclitaxel-resistant CHO-TAX 5-6 cells to IC50 for CHO cells; assay type: functional, Cricetulus griseus
Procedure, shortened: as §3

[21] = system: MCF7; assay: Antiproliferative activity against human MCF7 cells after 48 hrs by SRB assay; assay type: functional, cell-based; conditions: MCF7, 48 h
Procedure, shortened: as §2

[22] = system: HT-1080; assay: Antitumor activity against human HT1080 cells xenografted in chicken chorioallantoic membrane assessed as inhibition of tumor growth at 3 ug, iv measured on day 17 by CAM assay; assay type: functional
Procedure, shortened: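 Fertilized chicken eggs were incubated 10 days, then 3.5 × 10⁵ HT-1080 cells/egg were applied to the exposed chorioallantoic membrane. On day 11, drug was given iv in DMSO diluted in excipient (ethanol:cremophor:PBS 6.25:6.25:87.5). Read-out was tumor wet weight as % of untreated eggs, plus chick mortality. Data were pooled from two independent experiments of 10–12 eggs each.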

[23] = system: CCRF-CEM; assay: Ratio of IC50 for human multidrug-resistant CEM/VLB cells to IC50 for human CEM cells; assay type: functional
Procedure, shortened: as §3

[24] = system: M21; assay: Cell cycle arrest in human M21 cells assessed as accumulation at G2/M phase at 5 times IC50 after 24 hrs using propidium iodide staining by flow cytometric analysis (reference value: 9%); assay type: functional
Procedure, shortened: as §1

[25] = system: CHO; assay: Antiproliferative activity against Chinese hamster CHO after 48 hrs by SRB assay; conditions: Cricetulus griseus
[26] = system: M21; assay: Antiproliferative activity against human M21 cells after 48 hrs by SRB assay; assay type: functional, cell-based; conditions: M21, 48 h
Procedure, shortened: as §2

SMILES | IC50 [1] [nM] | IC50 [2] [nM] | IC50 [3] [nM] | IC50 [4] [nM] | IC50 [5] [nM] | Activity [6] [%] | IC50 [7] [nM] | IC50 [8] [nM] | mortality [9] [%] | IC50 [10] [nM] | IC50 [11] [nM] | IC50 [12] [nM] | IC50 [13] [nM] | IC50 [14] [nM] | Activity [15] [%] | Activity [16] | Ratio IC50 [17] | Activity [18] | IC50 [19] [nM] | Ratio IC50 [20] | also measured
O=C1NCCN1c1ccc(S(=O)(=O)Nc2ccc3[nH]ccc3c2)cc1 | 770 | 520 | 4840 | 340 | 410 | 27 | 1370 | 1860 | 8 | 3600 | 230 | 260 | 280 | 130 | 22 | Active | 1.4 | Active | 640 | 0.49 | IC50 [21]: 170 nM; inhibition [22]: inactive; Ratio IC50 [23]: 12; Activity [24]: 51%; IC50 [25]: 1310 nM; IC50 [26]: 87 nM
Cc1ccc(C)c(NS(=O)(=O)c2ccc(N3CCNC3=O)cc2)c1 | 86 | 79 | 120 | 72 | 74 | 1 | 1610 | 110 | 27 | 110 | 65 | 81 | 72 | 46 | 20 | Active | 1.4 | Active | 54 | 0.7 | IC50 [21]: 48 nM; inhibition [22]: inactive; Ratio IC50 [23]: 1.6; Activity [24]: 79%; IC50 [25]: 77 nM; IC50 [26]: 27 nM
COc1cc(NS(=O)(=O)c2ccc(N3CCNC3=O)cc2)cc(OC)c1OC | 58 | 38 | > 250 | 19 | 23 | 12 | 51 | > 250 | 40 | 45 | 17 | 21 | 22 | 21 | 12 | Active | >1.3 | Active | 170 | 0.89 | IC50 [21]: 18 nM; growth inhibition (GI) [22]: 25%; Ratio IC50 [23]: >11; Activity [24]: 74%; IC50 [25]: 190 nM; IC50 [26]: 13 nM
O=C1NCCN1c1ccc(S(=O)(=O)Nc2cccc(Br)c2)cc1 | 270 | 90 | 250 | 87 | 110 | 2 | 340 | 270 | 24 | 290 | 170 | 99 | 170 | 77 | 20 | Active | 1.1 | Active | 76 | 0.3 | IC50 [21]: 100 nM; growth inhibition (GI) [22]: 19%; Ratio IC50 [23]: 2.3; Activity [24]: 78%; IC50 [25]: 250 nM; IC50 [26]: 59 nM
Cc1cc(C)cc(NS(=O)(=O)c2ccc(N3CCNC3=O)cc2)c1 | 260 | 210 | 400 | 110 | 170 | 1 | 430 | 250 | 8 | 1220 | 150 | 110 | 190 | 82 | 21 | Active | 1.2 | Active | 120 | 0.57 | IC50 [21]: 100 nM; inhibition [22]: inactive; Ratio IC50 [23]: 2.4; Activity [24]: 78%; IC50 [25]: 210 nM; IC50 [26]: 63 nM
CCc1cccc(NS(=O)(=O)c2ccc(N3CCNC3=O)cc2)c1 | 270 | 250 | 450 | 230 | 200 | 0 | 730 | 250 | 11 | 1410 | 200 | 200 | 230 | 110 | 5 | Active | 1.1 | Active | 140 | 0.61 | IC50 [21]: 130 nM; growth inhibition (GI) [22]: 45%; Ratio IC50 [23]: 2.3; Activity [24]: 95%; IC50 [25]: 230 nM; IC50 [26]: 82 nM
